Assay results from ChEMBL document CHEMBL1671767, “Fusidic acid resistance determinants in Staphylococcus aureus clinical isolates” (2010).
Values after ≈ are worked out from the molar mass of the structure shown.

What was measured:
Assay type in all cases: functional
[1] = tested on: Staphylococcus aureus; experiment: Antibacterial activity against fusidic acid-resistant Staphylococcus aureus harboring E444V and L461F mutations in domain 3 of EF-G encoded by fusA gene after 16 to 20 hrs by CLSI agar dilution method
Summary of the method: (§1)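 Clinical isolates collected at a Taiwanese teaching hospital, 2002–2007. Inoculum was made by direct colony suspension to 0.5 McFarland. 10^4 CFU/spot was applied by Steers replicator onto Mueller-Hinton agar containing fusidic acid at 0.03 to 128 μg/ml. Plates were incubated at 33 to 35°C for 16–20 h. S. aureus ATCC 29213 served as control. Resistance breakpoint was 2 μg/ml.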

[2] = tested on: Staphylococcus aureus; experiment: Antibacterial activity against fusidic acid-resistant Staphylococcus aureus harboring R76C in domain 1 and H457Y mutation in domain 3 of EF-G encoded by fusA gene after 16 to 20 hrs by CLSI agar dilution method; summary of the method: as §1
[3] = tested on: Staphylococcus aureus; experiment: Antibacterial activity against fusidic acid-resistant, methicillin-susceptible Staphylococcus aureus after 16 to 20 hrs by CLSI agar dilution method
Summary of the method: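 Clinical isolates from a Taiwan teaching hospital, 2002–2007. CLSI agar dilution: colonies suspended directly to 0.5 McFarland, and 10^4 CFU/spot applied by Steers replicator to Mueller-Hinton agar containing fusidic acid at 0.03 to 128 μg/ml. Plates incubated 16 to 20 h at 33 to 35°C. S. aureus ATCC 29213 used as control; resistance breakpoint 2 μg/ml.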

[4] = tested on: Staphylococcus aureus; experiment: Antibacterial activity against Staphylococcus aureus harboring L461S mutation in domain 3 of EF-G encoded by fusA gene after 16 to 20 hrs by CLSI agar dilution method; summary of the method: as §1
[5] = tested on: Staphylococcus aureus; experiment: Antibacterial activity against Staphylococcus aureus harboring G451V mutation in domain 3 of EF-G encoded by fusA gene after 16 to 20 hrs by CLSI agar dilution method; summary of the method: as §1
[6] = tested on: Staphylococcus aureus; experiment: Antibacterial activity against fusidic acid-resistant Staphylococcus aureus harboring E444K mutation in domain 3 of EF-G encoded by fusA gene after 16 to 20 hrs by CLSI agar dilution method; summary of the method: as §1
[7] = tested on: Staphylococcus aureus; experiment: Antibacterial activity against fusidic acid-resistant, methicillin-resistant Staphylococcus aureus after 16 to 20 hrs by CLSI agar dilution method; summary of the method: as §1
[8] = tested on: Staphylococcus aureus; experiment: Antibacterial activity against fusidic acid-resistant Staphylococcus aureus harboring H457Q mutation in domain 3 of EF-G encoded by fusA gene after 16 to 20 hrs by CLSI agar dilution method; summary of the method: as §1
[9] = tested on: Staphylococcus aureus; experiment: Antibacterial activity against fusidic acid-resistant Staphylococcus aureus harboring A376V in domain 2 and L456F mutation in domain 3 of EF-G encoded by fusA gene after 16 to 20 hrs by CLSI agar dilution method; summary of the method: as §1
[10] = tested on: Staphylococcus aureus; experiment: Antibacterial activity against methicillin-susceptible Staphylococcus aureus harboring P478S mutation in domain 3 of EF-G encoded by fusA gene after 16 to 20 hrs by CLSI agar dilution method; summary of the method: as §1
[11] = tested on: Staphylococcus aureus; experiment: Antibacterial activity against fusidic acid-resistant methicillin-resistant Staphylococcus aureus harboring P404L mutation in domain 3 of EF-G encoded by fusA gene after 16 to 20 hrs by CLSI agar dilution method; summary of the method: as §1
[12] = tested on: Staphylococcus aureus; experiment: Antibacterial activity against methicillin-susceptible Staphylococcus aureus harboring M651I mutation in domain 5 of EF-G encoded by fusA gene after 16 to 20 hrs by CLSI agar dilution method
Summary of the method: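 Agar dilution per CLSI on Mueller-Hinton agar, fusidic acid 0.03 to 128 μg/ml. Inoculum from direct colony suspension adjusted to 0.5 McFarland, 104 CFU/spot applied by Steers replicator. Plates incubated 33 to 35°C for 16 to 20 h. S. aureus ATCC 29213 as control strain; resistance breakpoint 2 μg/ml.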

[13] = tested on: Staphylococcus aureus; experiment: Antibacterial activity against Staphylococcus aureus harboring P406L mutation in domain 3 of EF-G encoded by fusA gene after 16 to 20 hrs by CLSI agar dilution method; summary of the method: as §1
[14] = tested on: Staphylococcus aureus; experiment: Antibacterial activity against fusidic acid-resistant Staphylococcus aureus harboring A67T in domain 1 and H457Y mutation in domain 3 of EF-G encoded by fusA gene after 16 to 20 hrs by CLSI agar dilution method; summary of the method: as §1
[15] = tested on: Staphylococcus aureus; experiment: Antibacterial activity against fusidic acid-resistant Staphylococcus aureus harboring H457Y mutation in domain 3 of EF-G encoded by fusA gene after 16 to 20 hrs by CLSI agar dilution method; summary of the method: as §1
[16] = tested on: Staphylococcus aureus; experiment: Antibacterial activity against fusidic acid-resistant methicillin-susceptible Staphylococcus aureus harboring P404L mutation in domain 3 of EF-G encoded by fusA gene after 16 to 20 hrs by CLSI agar dilution method; summary of the method: as §1
[17] = tested on: Staphylococcus aureus; experiment: Antibacterial activity against fusidic acid-resistant Staphylococcus aureus harboring H457Q and L461K mutations in domain 3 of EF-G encoded by fusA gene after 16 to 20 hrs by CLSI agar dilution method; summary of the method: as §1
[18] = tested on: Staphylococcus aureus; experiment: Antibacterial activity against fusidic acid-resistant Staphylococcus aureus harboring L461K mutation in domain 3 of EF-G encoded by fusA gene after 16 to 20 hrs by CLSI agar dilution method; summary of the method: as §1
[19] = tested on: Staphylococcus aureus; experiment: Antibacterial activity against fusidic acid-resistant Staphylococcus aureus harboring A71V in domain 1 and P404L mutation in domain 3 of EF-G encoded by fusA gene after 16 to 20 hrs by CLSI agar dilution method; summary of the method: as §1
[20] = tested on: Staphylococcus aureus; experiment: Antibacterial activity against fusidic acid-resistant Staphylococcus aureus harboring M16I in domain 1 and H457Y mutation in domain 3 of EF-G encoded by fusA gene after 16 to 20 hrs by CLSI agar dilution method; summary of the method: as §1
[21] = tested on: Staphylococcus aureus; experiment: Antibacterial activity against fusidic acid-resistant Staphylococcus aureus harboring H457Q and L461F mutations in domain 3 of EF-G encoded by fusA gene after 16 to 20 hrs by CLSI agar dilution method; summary of the method: as §1
[22] = tested on: Staphylococcus aureus; experiment: Antibacterial activity against fusidic acid-resistant Staphylococcus aureus harboring A70V in domain 1 and H457Y mutation in domain 3 of EF-G encoded by fusA gene after 16 to 20 hrs by CLSI agar dilution method; summary of the method: as §1
[23] = tested on: Staphylococcus aureus; experiment: Antibacterial activity against Staphylococcus aureus harboring […] and C473S mutations in domain 3 of EF-G encoded by fusA gene after 16 to 20 hrs by CLSI agar dilution method; summary of the method: as §1
[24] = tested on: Staphylococcus aureus; experiment: Antibacterial activity against Staphylococcus aureus harboring M453I mutation in domain 3 of EF-G encoded by fusA gene after 16 to 20 hrs by CLSI agar dilution method; summary of the method: as §1

CC(=O)O[C@H]1C[C@@]2(C)[C@@H](C[C@@H](O)[C@H]3[C@@]4(C)CC[C@@H](O)[C@@H](C)[C@@H]4CC[C@@]32C)/C1=C(\CCC=C(C)C)C(=O)O [FUSIDIC ACID]
MIC [1]: 32 µg/mL (≈ 61.9 µM) | MIC [2]: > 128 µg/mL | MIC50 [3]: 8 µg/mL (≈ 15.5 µM) | MIC90 [3]: 16 µg/mL (≈ 31 µM) | MIC [4]: 4 µg/mL (≈ 7.74 µM) | MIC [5]: 8 µg/mL (≈ 15.5 µM) | MIC [6]: 16 µg/mL (≈ 31 µM) | MIC50 [7]: 32 µg/mL (≈ 61.9 µM) | MIC90 [7]: > 128 µg/mL | MIC [8]: 8 µg/mL (≈ 15.5 µM) | MIC [9]: 32 µg/mL (≈ 61.9 µM) | MIC [10]: 8 µg/mL (≈ 15.5 µM) | MIC [11]: 8 µg/mL (≈ 15.5 µM) | MIC [12]: 2 µg/mL (≈ 3.87 µM) | MIC [13]: 16 µg/mL (≈ 31 µM) | MIC [14]: 128 µg/mL (≈ 248 µM) | MIC [15]: 128 µg/mL (≈ 248 µM) | MIC [16]: 16 µg/mL (≈ 31 µM) | MIC [17]: > 128 µg/mL | MIC [18]: > 128 µg/mL | MIC [19]: 8 µg/mL (≈ 15.5 µM) | MIC [20]: 16 µg/mL (≈ 31 µM) | MIC [21]: 128 µg/mL (≈ 248 µM) | MIC [22]: > 128 µg/mL | MIC [23]: > 128 µg/mL | MIC [24]: 8 µg/mL (≈ 15.5 µM)
